Results from ChEMBL document CHEMBL1649416, “Structure-based design of potent and selective 2-(quinazolin-2-yl)phenol inhibitors of checkpoint kinase 2” (J Med Chem, 2011).

Test: Metabolic stability in mouse microsomes assessed as decrease in parent compound level after 30 mins by LC/MS
Format: ADME, Microsome
Conditions: read-out: Activity
Procedure, shortened: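 Compounds were incubated with mouse liver microsomes supplemented with UDP-glucuronosyltransferase, covering primary and secondary metabolism. Turnover was expressed as % of parent metabolized at 30 min.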

| metabolised at 0.5 h [%] | SMILES |
| --- | --- |
| 23 | COc1cc2nc(-c3cc(F)ccc3O)nc(N[C@@H]3CNC[C@H]3C(C)(C)O)c2cc1OC |
| 25 | COCCOc1ccc2c(N[C@H]3CCNC3)nc(-c3cc(F)ccc3O)nc2c1 |
| 25 | Oc1ccccc1-c1nc(N[C@H]2CCNC2)c2ccccc2n1 |
| 27 | Oc1ccc(-c2cc[nH]n2)cc1-c1nc(N[C@H]2CCNC2)c2ccccc2n1 |
| 27 | Oc1ccc(F)cc1-c1nc(N[C@H]2CCNC2)c2ccccc2n1 |
| 22 | CC(C)(O)[C@@H]1CNC[C@H]1Nc1nc(-c2cc(-c3cc[nH]n3)ccc2O)nc2ccccc12 |
